Data: publication PMC4834131 (CPT: Pharmacometrics & Systems Pharmacology, 2016)
≈ marks a conversion by molar mass, not a printed value.

Columns and labels:
[1] = PK study after i.v. administration in rats; type: in vivo; settings: rat, plasma, iv, 90 nmol/kg
[2] = biological target: T1, glucocorticoid receptor (Rattus norvegicus, UniProt P06536); test: In vivo glucocorticoid receptor occupancy study; settings: iv, read-out: Observed receptor occupancy
T1 sequence (P06536 1-795): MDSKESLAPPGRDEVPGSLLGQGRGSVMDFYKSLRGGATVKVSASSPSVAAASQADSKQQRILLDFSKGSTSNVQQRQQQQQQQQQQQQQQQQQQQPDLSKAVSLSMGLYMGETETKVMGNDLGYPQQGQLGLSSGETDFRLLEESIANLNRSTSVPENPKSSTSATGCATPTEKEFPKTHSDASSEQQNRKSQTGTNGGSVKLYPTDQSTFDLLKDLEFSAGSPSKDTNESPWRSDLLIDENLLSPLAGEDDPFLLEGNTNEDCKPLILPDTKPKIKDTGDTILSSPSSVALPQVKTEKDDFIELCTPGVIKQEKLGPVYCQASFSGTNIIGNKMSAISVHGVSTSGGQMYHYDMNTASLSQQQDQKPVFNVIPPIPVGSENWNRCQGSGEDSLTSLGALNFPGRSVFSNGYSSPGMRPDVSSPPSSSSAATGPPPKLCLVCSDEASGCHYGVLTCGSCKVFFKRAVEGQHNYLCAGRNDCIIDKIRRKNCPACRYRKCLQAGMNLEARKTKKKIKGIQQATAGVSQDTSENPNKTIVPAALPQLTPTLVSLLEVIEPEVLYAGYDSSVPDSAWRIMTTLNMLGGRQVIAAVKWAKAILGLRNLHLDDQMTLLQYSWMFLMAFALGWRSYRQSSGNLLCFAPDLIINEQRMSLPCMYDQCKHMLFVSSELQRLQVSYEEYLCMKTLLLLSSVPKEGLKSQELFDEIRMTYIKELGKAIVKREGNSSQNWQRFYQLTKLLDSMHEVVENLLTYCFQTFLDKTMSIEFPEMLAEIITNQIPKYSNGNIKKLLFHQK

[3] = Estimation of solubility Cs by fitting PBPK model to total lung concentrations; type: in vivo; settings: rat, inhaled, 11.3 nmol/kg
Method in brief: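 Fit of the whole-body PBPK model with lung disposition to total lung concentrations in rats after nose-only inhalation (lung deposited dose 11.3 nmol/kg). Fitting used nonlinear least squares (Levenberg–Marquardt). The starting value came from an exhaustive sum-of-squares search over a broad range, then 300 candidates within ±200 nM of the best solution. Particle dissolution followed the Nernst–Brunner equation; all other inputs were fixed.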

[4] = In vitro apparent permeability across CaCo2-monolayers; type: in vitro ADME; settings: human, Caco-2
[5] = Fraction unbound in plasma; type: in vitro ADME
[6] = logD7.4; type: physicochemical; settings: pH 7.4
[7] = Unbound lung volume of distribution; type: in vitro ADME

Compound: CCC(=O)O[C@]1(C(=O)SCF)[C@H](C)C[C@H]2[C@@H]3C[C@H](F)C4=CC(=O)C=C[C@]4(C)[C@@]3(F)[C@@H](O)C[C@@]21C [fluticasone propionate]
- clearance ([1]; CLP (plasma clearance)): 182 mL/min/kg
- Vd ([1]; Vdss (volume of distribution at steady state)): 12.5 L/kg
- receptor occupancy at 0.02 µmol/kg [2]: 27 ± 9.7%
- receptor occupancy at 0.75 µmol/kg [2]: 100 ± 3.5%
- solubility [3]: 4.53 µM (≈ 2.27 µg/mL)
- Papp [4]: 46.9 ×10⁻⁶ cm/s
- fraction unbound [5]: 0.016
- logD [6]: 4.2
- Vu,lung (unbound lung volume of distribution) [7]: 213.4 mL/g lung tissue
